Data published in BindingDB's records for doi:10.1021/jm970460b (University of Wisconsin-Milwaukee, 1998).

Target: Gamma-aminobutyric acid receptor subunit alpha-6/beta-3/gamma-2 (Homo sapiens, UniProt Q16445+P18507+P28472)
Assay: Binding affinity measured using LtK- cell membranes expressing Gamma-aminobutyric acid A receptor alpha-6-beta-3-gamma-2
Method in brief: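 Cells scraped, resuspended in 10 mM KH2PO4/100 mM KCl, pH 7.4. Incubation 1 h at 4 °C to equilibrium, filtration, scintillation counting. Ki from iterative least-squares fit, mean of two determinations.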

Gamma-aminobutyric acid receptor subunit alpha-6/beta-3/gamma-2, sequence (Q16445 whole entry): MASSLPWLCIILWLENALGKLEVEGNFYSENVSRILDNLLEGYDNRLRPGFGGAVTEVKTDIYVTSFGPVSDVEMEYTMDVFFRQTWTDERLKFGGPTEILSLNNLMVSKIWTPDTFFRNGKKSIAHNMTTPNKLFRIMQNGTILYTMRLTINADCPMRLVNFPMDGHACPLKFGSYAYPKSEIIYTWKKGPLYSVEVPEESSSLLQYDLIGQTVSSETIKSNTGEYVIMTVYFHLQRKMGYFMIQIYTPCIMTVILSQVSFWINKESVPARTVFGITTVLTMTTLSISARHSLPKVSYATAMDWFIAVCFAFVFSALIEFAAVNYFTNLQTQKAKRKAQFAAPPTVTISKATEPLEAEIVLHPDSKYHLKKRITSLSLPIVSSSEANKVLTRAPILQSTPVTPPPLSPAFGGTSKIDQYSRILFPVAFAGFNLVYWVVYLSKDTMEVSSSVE
Gamma-aminobutyric acid receptor subunit alpha-6/beta-3/gamma-2, sequence (P18507 as listed by the source): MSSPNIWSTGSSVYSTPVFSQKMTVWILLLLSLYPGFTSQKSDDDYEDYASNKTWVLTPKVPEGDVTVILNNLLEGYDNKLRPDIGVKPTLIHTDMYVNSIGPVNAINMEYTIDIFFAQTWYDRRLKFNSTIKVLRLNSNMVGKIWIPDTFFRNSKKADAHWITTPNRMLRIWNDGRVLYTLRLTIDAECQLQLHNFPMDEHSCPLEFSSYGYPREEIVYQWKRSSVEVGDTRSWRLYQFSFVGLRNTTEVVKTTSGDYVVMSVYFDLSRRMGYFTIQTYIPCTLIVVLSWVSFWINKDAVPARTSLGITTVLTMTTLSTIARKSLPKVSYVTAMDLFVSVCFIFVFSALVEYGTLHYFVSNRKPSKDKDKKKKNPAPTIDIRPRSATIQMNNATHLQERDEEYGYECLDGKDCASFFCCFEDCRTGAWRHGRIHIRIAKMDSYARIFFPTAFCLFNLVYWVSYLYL
Gamma-aminobutyric acid receptor subunit alpha-6/beta-3/gamma-2, sequence (P28472 whole entry): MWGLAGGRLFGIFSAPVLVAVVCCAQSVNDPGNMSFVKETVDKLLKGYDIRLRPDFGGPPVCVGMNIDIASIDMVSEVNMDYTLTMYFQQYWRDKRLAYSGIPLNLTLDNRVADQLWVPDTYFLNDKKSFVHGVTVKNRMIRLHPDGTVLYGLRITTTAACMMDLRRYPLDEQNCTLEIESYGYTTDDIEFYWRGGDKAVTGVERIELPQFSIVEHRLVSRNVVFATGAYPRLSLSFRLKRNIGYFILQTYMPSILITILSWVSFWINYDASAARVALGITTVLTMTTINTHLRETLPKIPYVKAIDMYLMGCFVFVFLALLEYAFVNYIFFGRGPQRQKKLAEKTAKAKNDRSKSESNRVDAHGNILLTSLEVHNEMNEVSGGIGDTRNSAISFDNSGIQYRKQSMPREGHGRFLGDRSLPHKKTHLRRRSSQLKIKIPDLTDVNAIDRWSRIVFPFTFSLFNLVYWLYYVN

With CCOC(=O)c1[nH]cc2nc3ccc(OCc4ccccc4)cc3c-2c1COC [6-Benzyloxy-4-methoxymethyl-9H-beta-carboline-3-carboxylic acid ethyl ester] the Ki was > 1000 nM.
